Experimental data published in ChEMBL document CHEMBL2150885, “Dual anticoagulant/antiplatelet persulfated small molecules” (Eur J Med Chem, 2011).
One block for each molecule: values may come before it. The source made the active and inactive calls. No cut-off for these calls is given here.

Key:
Plasma [1] = experiment: Anticoagulant activity in human plasma assessed as effect on APC level using CBS 42.46 as synthetic substrate at 1 x 10^-3 M; type: functional
How it was run: (§1)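 Compound in saline added to citrated human plasma. Protein C activated by a snake venom-derived activator; enzyme formed quantified by amidolytic activity on chromogenic substrate CBS 42.46. Calibration curve linear 3–150%; normal and pathological control plasmas verify accuracy. Compounds at 1 × 10⁻³ M.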

Platelet [2] = experiment: Antiplatelet activity against thrombin receptor-activating peptide-6-induced platelet aggregation in human blood at 6.25 x 10^-4 M measured for 6 mins by multiplate electrical impedance aggregometry; type: functional, cell-based
How it was run: (§2)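 Hirudin-anticoagulated (final […]) healthy-donor whole blood, used within 0.5–1 h. Compound in saline to final 6.25 × 10⁻⁴ M; saline control, acetylsalicylic acid 6.25 × 10⁻⁴ M reference. Blood mixed with saline at 37 °C for 180 s, then agonist at final TRAP-6 […], arachidonic acid 0.5 mM or ADP […]. Impedance recorded 6 min; AUC from mean of two curves, accepted if within 20%.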

Platelet [3] = experiment: Antiplatelet activity against arachidonic acid-induced platelet aggregation in human blood at 6.25 x 10^-4 M measured for 6 mins by multiplate electrical impedance aggregometry; type: functional, cell-based; how it was run: as §2
Platelet [4] = experiment: Antiplatelet activity against adenosine diphosphate-induced platelet aggregation in human blood at 6.25 x 10^-4 M measured for 6 mins by multiplate electrical impedance aggregometry; type: functional, cell-based; how it was run: as §2
MCF7 = experiment: Cytotoxicity against human ER-positive MCF7 cells at 1.5 x 10^-4 after 48 hrs; type: cell-based; conditions: mcf7, 48 h
NCI-H460 = experiment: Cytotoxicity against human NCI-H460 cells at 1.5 x 10^-4 after 48 hrs; type: cell-based; conditions: nci-h460, 48 h
[5] = Cytotoxicity against human A375-C5 cells at 1.5 x 10^-4 after 48 hrs; type: cell-based; conditions: a375-c5, 48 h
Plasma [6] = experiment: Anticoagulant activity in human plasma assessed as effect on APC level using CBS 42.46 as synthetic substrate; type: functional, cell-free; how it was run: as §1
Plasma [7] = experiment: Anticoagulant activity in human plasma assessed as effect on prothrombin level by PT clotting time with factor II deficient plasma
Plasma [8] = experiment: Anticoagulant activity in human plasma assessed as effect on prothrombin level by PT clotting time with factor II deficient plasma at 1 x 10^-3 M
Mus musculus = species on record: Mus musculus; experiment: Acute hepatic toxicity in CD1 mouse; type: organism-based; conditions: in vivo
[9] = molecular target: Antithrombin-III (Bos taurus) (UniProt P41361); experiment: Inhibition of bovine antithrombin-3 at 1 x 10^-3 M
Plasma [10] = experiment: Anticoagulant activity in human plasma assessed as concentration required to double prothrombin time; type: functional
How it was run: (§3)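 Pooled citrated human plasma; compounds in water (10% DMSO for some), final 5 × 10⁻³ to 0.05 × 10⁻³ M; heparin 0.1–10 UI/mL as reference. APTT, PT and TT measured on a coagulometer with commercial kits, clotting time in s. Duplicates repeated on three days (n = 6). Concentration doubling clotting time obtained by linear regression of each concentration-response curve.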

Plasma [11] = experiment: Anticoagulant activity in human plasma assessed as concentration required to double activated partial thromboplastin time; type: functional; how it was run: as §3
Plasma [12] = experiment: Anticoagulant activity in human plasma assessed as concentration required to double thrombin time; type: functional; how it was run: as §3
[13] = molecular target: Coagulation factor X (Homo sapiens) (UniProt P00742); experiment: Inhibition of human factor 10a using CH3SO2-D-Leu-Gly-Arg-pNA, AcOH as substrate at 1 x 10^-3 M by chromogenic substrate hydrolysis assay
How it was run: (§4)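 Chromogenic hydrolysis in 50 mM Tris/HCl pH 8.3, 227 mM NaCl, 0.1% BSA, with and without bovine antithrombin III (1 U/mL final). Human factor Xa 0.5 U/mL with CBS 31.39 […], or human thrombin 0.06 U/mL with Chromozym TH […]. Absorbance at 405 nm, enzyme-free blank subtracted; initial slope vs water control gives % inhibition. Compounds at 1 × 10⁻³ M; n = 6.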

[14] = molecular target: Prothrombin (Homo sapiens) (UniProt P00734); experiment: Inhibition of human thrombin using Tosyl-Gly-Pro-Arg-p-nitroaniline as substrate at 1 x 10^-3 M by chromogenic substrate hydrolysis assay; how it was run: as §4
Blood [15] = experiment: Anticoagulant activity in human whole blood assessed as clotting time at 3.12 x 10'4 M by thromboelastography assay; type: functional
How it was run: (§5)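 Citrated whole blood (citrate:blood 1:9) from healthy donors. Compound in saline diluted 1:16 into blood to final 3.12 × 10⁻⁴ or 6.25 × 10⁻⁴ M; saline control. Thromboelastography with intrinsic activator (InTEM); R clotting time and K clot formation time in s. Mean of three independent experiments in duplicate.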

Blood [16] = experiment: Anticoagulant activity in human whole blood assessed as clotting formation time at 3.12 x 10'4 M by InTEM-TEG assay; type: functional; how it was run: as §5
[17] = Antiplatelet activity against collagen-ADP-activated platelet in human blood assessed as closure time at 6.25 x 10^-4 M; type: functional
How it was run: (§6)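 Healthy-donor whole blood collected into hirudin (final […]), analysed within 0.5–1 h. Closure time measured in a PFA-100 under high shear through an aperture, platelets activated by a collagen-coated membrane with ADP or epinephrine.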

[18] = Antiplatelet activity against collagen-epinephrine-activated platelet in human blood assessed as closure time at 6.25 x 10^-4 M; type: functional; how it was run: as §6
[19] = Metabolic stability of the compound in human plasma assessed as compound remaining after 3 hrs by IP-RP-HPLC analysis; type: ADME, cell-free; conditions: read-out: Stability
How it was run: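 Compound at 25 mM final in human plasma diluted 1:1 with PBS pH 7.4, shaken at 37 °C; sampled at 0 and 180 min, three independent samples. TBA buffer (pH 8) added for ion-pairing, quenched with 4× cold acetonitrile, centrifuged, filtered, dried, redissolved in mobile phase. Quantified by ion-pairing RP-HPLC on C-18, phosphate/TBA buffer:acetonitrile 55:45, 1.0 mL/min.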

Plasma [20] = experiment: Anticoagulant activity in human plasma assessed as concentration required to double thrombin time at 5 x 10^-3 M; type: functional, cell-free; how it was run: as §3
Blood [21] = experiment: Anticoagulant activity in human whole blood assessed as clotting time at 6.25 x 10'4 M by thromboelastography assay; type: functional; how it was run: as §5
Blood [22] = experiment: Anticoagulant activity in human whole blood assessed as clotting formation time at 6.25 x 10'4 M by InTEM-TEG assay; type: functional; how it was run: as §5

Antithrombin-III (Bos taurus), sequence (P41361 whole entry): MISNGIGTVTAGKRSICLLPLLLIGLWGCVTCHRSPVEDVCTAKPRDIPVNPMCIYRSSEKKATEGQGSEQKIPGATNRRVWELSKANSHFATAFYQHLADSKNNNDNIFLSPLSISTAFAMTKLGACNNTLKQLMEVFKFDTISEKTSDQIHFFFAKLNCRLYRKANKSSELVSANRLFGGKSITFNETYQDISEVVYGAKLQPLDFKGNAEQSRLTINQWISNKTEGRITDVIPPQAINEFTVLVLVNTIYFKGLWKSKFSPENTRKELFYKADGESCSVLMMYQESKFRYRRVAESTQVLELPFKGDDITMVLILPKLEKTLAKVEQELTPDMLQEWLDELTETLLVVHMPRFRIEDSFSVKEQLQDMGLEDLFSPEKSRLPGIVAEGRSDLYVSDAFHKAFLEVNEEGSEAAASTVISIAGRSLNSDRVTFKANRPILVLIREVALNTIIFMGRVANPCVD
Coagulation factor X (Homo sapiens), sequence (P00742 41-179 limits assumed): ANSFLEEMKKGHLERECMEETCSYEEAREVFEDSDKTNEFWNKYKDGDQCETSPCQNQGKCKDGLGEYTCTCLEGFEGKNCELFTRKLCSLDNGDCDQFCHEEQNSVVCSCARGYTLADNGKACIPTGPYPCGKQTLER
Coagulation factor X (Homo sapiens), sequence (P00742 235-488 limits assumed): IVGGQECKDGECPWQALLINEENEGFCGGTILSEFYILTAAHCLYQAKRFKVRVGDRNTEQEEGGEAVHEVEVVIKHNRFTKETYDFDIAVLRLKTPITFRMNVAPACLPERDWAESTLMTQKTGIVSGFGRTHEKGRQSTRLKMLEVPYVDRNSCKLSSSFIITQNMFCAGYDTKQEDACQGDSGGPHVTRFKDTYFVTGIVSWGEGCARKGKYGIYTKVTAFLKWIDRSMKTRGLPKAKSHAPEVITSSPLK

SMILES: C[C@@H]1O[C@@H](OC[C@H]2O[C@@H](Oc3c(-c4ccc(OCCOS(=O)(=O)[O-])c(OCCOS(=O)(=O)[O-])c4)oc4cc(OCCOS(=O)(=O)[O-])cc(O)c4c3=O)[C@H](OS(=O)(=O)[O-])[C@@H](OS(=O)(=O)[O-])[C@@H]2OS(=O)(=O)[O-])[C@H](OS(=O)(=O)[O-])[C@H](OS(=O)(=O)[O-])[C@H]1OS(=O)(=O)[O-].[Na+].[Na+].[Na+].[Na+].[Na+].[Na+].[Na+].[Na+].[Na+]
- Activity (Plasma [1]): 38.5%
- AUC (Platelet [2]): 840 AU.min
- AUC (Platelet [3]): 330 AU.min
- AUC (Platelet [4]): 330 AU.min
- Activity (MCF7): Non-toxic
- Activity (NCI-H460): Non-toxic
- Activity [5]: Non-toxic
- Activity (Plasma [6]): Dose-dependent effect
- Activity (Plasma [7]): Dose-dependent effect
- Activity (Plasma [8]): 10.9%

SMILES: C[C@@H]1O[C@@H](OC[C@H]2O[C@@H](Oc3c(-c4ccc(OS(=O)(=O)[O-])c(OS(=O)(=O)[O-])c4)oc4cc(OS(=O)(=O)[O-])cc(OS(=O)(=O)[O-])c4c3=O)[C@H](OS(=O)(=O)[O-])[C@@H](OS(=O)(=O)[O-])[C@@H]2OS(=O)(=O)[O-])[C@H](OS(=O)(=O)[O-])[C@H](OS(=O)(=O)[O-])[C@H]1OS(=O)(=O)[O-].[Na+].[Na+].[Na+].[Na+].[Na+].[Na+].[Na+].[Na+].[Na+].[Na+]
- Activity (Plasma [1]): 28.5%
- AUC (Platelet [2]): 950 AU.min
- AUC (Platelet [3]): 215 AU.min
- AUC (Platelet [4]): 230 AU.min
- Activity (Mus musculus): Non-toxic
- Activity (MCF7): Non-toxic
- Activity (NCI-H460): Non-toxic
- Activity [5]: Non-toxic
- Activity (Plasma [6]): Dose-dependent effect
- Activity (Plasma [7]): Dose-dependent effect
- Activity (Plasma [8]): 9%

SMILES: COc1ccc(-c2cc(=O)c3c(O)cc(O[C@@H]4O[C@H](CO[C@@H]5O[C@@H](C)[C@H](OS(=O)(=O)[O-])[C@@H](OS(=O)(=O)[O-])[C@H]5OS(=O)(=O)[O-])[C@@H](OS(=O)(=O)[O-])[C@H](OS(=O)(=O)[O-])[C@H]4OS(=O)(=O)[O-])cc3o2)cc1O.[Na+].[Na+].[Na+].[Na+].[Na+].[Na+] [HEXASULFATED DIOSMIN]
- 2aPTT (Plasma [11]): 4.35 ×10⁻⁴ M
- Activity (Plasma [1]): 87%
- AUC (Platelet [2]): 1090 AU.min
- AUC (Platelet [3]): 340 AU.min
- AUC (Platelet [4]): 200 AU.min
- Activity (Mus musculus): Non-toxic
- Activity (MCF7): Non-toxic
- Activity (NCI-H460): Non-toxic
- Activity [5]: Non-toxic
- Activity (Plasma [8]): 54%

Further lines, with some results ahead:

- inhibition [9]: inactive
- inhibition [13]: inactive
- inhibition [14]: inactive
- remaining at 3 h [19]: 95%
SMILES: O=S(=O)([O-])OC[C@H]1O[C@@H](Oc2cc(/C=C/c3ccc(OS(=O)(=O)[O-])cc3)cc(OS(=O)(=O)[O-])c2)[C@H](OS(=O)(=O)[O-])[C@@H](OS(=O)(=O)[O-])[C@@H]1OS(=O)(=O)[O-].[Na+].[Na+].[Na+].[Na+].[Na+].[Na+]
- 2PT (Plasma [10]): 1.77 mM
- Activity (Plasma [10]): Dose-dependent effect
- 2aPTT (Plasma [11]): 0.146 mM
- Activity (Plasma [11]): Dose-dependent effect
- Activity (Plasma [12]): Dose-dependent effect
- Activity (Plasma [12]; record 2): 1.95 mM
- Activity (Plasma [1]): 50.5%
- Time (Blood [15]): 447 s
- Time (Blood [16]): 136 s
- Time [17]: 212 s
- Time [18]: 273 s
- AUC (Platelet [2]): 1020 AU.min
- AUC (Platelet [3]): 400 AU.min
- AUC (Platelet [4]): 173 AU.min
- Activity (MCF7): Non-toxic
- Activity (NCI-H460): Non-toxic
- Activity [5]: Non-toxic
- Activity (Plasma [6]): Dose-dependent effect
- Activity (Plasma [7]): Dose-dependent effect
- Activity (Plasma [8]): 12%

- inhibition [9]: inactive
- inhibition [13]: inactive
- inhibition [14]: inactive
SMILES: O=c1ccc2cc(O[C@@H]3O[C@H](COS(=O)(=O)[O-])[C@@H](OS(=O)(=O)[O-])[C@H](OS(=O)(=O)[O-])[C@H]3OS(=O)(=O)[O-])c(OS(=O)(=O)[O-])cc2o1.[Na+].[Na+].[Na+].[Na+].[Na+] [ESCULIN PERSULFATE]
- Activity (Plasma [20]): inactive
- 2PT (Plasma [10]): > 5 mM
- Activity (Plasma [10]): Dose-dependent effect
- 2aPTT (Plasma [11]): 0.309 mM
- Activity (Plasma [11]): Dose-dependent effect
- Activity (Plasma [1]): 87%
- Time (Blood [21]): 340 s
- Time (Blood [22]): 95 s
- AUC (Platelet [2]): 890 AU.min
- AUC (Platelet [3]): 980 AU.min
- AUC (Platelet [4]): 980 AU.min
- Activity (MCF7): Non-toxic
- Activity (NCI-H460): Non-toxic
- Activity [5]: Non-toxic
- Activity (Plasma [8]): 64.5%

- inhibition [9]: inactive
- inhibition [13]: inactive
- inhibition [14]: inactive
SMILES: O=C1O[C@H]([C@H](COS(=O)(=O)[O-])OS(=O)(=O)[O-])C(OS(=O)(=O)[O-])=C1OS(=O)(=O)[O-].[Na+].[Na+].[Na+].[Na+] [ASCORBIC ACID PERSULFATE]
- Activity (Plasma [20]): inactive
- 2PT (Plasma [10]): > 5 mM
- Activity (Plasma [10]): Dose-dependent effect
- 2aPTT (Plasma [11]): 0.315 mM
- Activity (Plasma [11]): Dose-dependent effect
- Activity (Plasma [1]): 94%
- Time (Blood [21]): 205 s
- Time (Blood [22]): 84 s
- Time [17]: 106 s
- Time [18]: 121 s
- AUC (Platelet [2]): 1100 AU.min
- AUC (Platelet [3]): 905 AU.min
- AUC (Platelet [4]): 680 AU.min
- Activity (Plasma [8]): 91.5%
